ChEMBL document CHEMBL5344414, “Maleimide constrained BAD BH3 domain peptides as BCL-xL Inhibitors: A versatile approach to rapidly identify sites compatible with peptide constraining” (Bioorg Med Chem Lett, 2023)
Calls of active or inactive are those of the source. The calls are words filed in the database; no cut-off is given here. Where a SMILES comes first, the peptide text is derived from it.

Key:
BCL2L1/BAD = BCL2L1/BAD (Homo sapiens, UniProt Q07817); assay: Inhibition of BAD/His-SUMO tagged BCL-XL (1 to 209 residues; missing 27 to 82 residues) (unknown origin) overexpressed in Escherichia coli BL21 protein-protein interaction by fluorescence anisotropy competition assay
Chain of BCL2L1/BAD (Q92934 whole entry, the tested form may be a part): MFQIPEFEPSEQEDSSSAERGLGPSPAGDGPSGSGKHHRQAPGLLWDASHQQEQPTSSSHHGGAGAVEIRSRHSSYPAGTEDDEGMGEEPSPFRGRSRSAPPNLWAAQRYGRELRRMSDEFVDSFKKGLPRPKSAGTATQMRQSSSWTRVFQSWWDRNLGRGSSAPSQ
Chain of BCL2L1/BAD (Q07817 whole entry, the tested form may be a part): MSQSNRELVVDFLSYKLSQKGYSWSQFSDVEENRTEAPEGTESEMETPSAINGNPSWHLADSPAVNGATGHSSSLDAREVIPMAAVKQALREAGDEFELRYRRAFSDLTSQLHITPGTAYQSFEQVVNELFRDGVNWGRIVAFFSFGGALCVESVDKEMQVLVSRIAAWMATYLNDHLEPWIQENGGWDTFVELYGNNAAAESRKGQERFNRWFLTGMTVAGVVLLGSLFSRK
In short: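 Final conditions: 200 nM BCL-xL, 50 nM tracer, 20 mM Tris, 150 mM NaCl, pH 7.6, 20 °C, with peptide titrated. Tracer Kd for BCL-xL was determined beforehand by direct titration (6 nM-125 μM protein).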

[1] = target: Induced myeloid leukemia cell differentiation protein Mcl-1/BH3-interacting domain death agonist (Homo sapiens) (UniProt Q07820+P55957); assay: Inhibition of BID/MCL-1 interaction (unknown origin) by fluorescence anisotropy competition assay; format: protein assay
Chain of Induced myeloid leukemia cell differentiation protein Mcl-1/BH3-interacting domain death agonist (Homo sapiens) (P55957 whole entry, looked up, the tested form may be a part): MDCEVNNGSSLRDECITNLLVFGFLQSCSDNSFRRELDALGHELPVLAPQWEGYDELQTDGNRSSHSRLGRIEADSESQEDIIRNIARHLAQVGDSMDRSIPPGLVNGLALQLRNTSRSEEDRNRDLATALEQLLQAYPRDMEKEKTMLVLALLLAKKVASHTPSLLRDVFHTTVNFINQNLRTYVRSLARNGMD
Chain of Induced myeloid leukemia cell differentiation protein Mcl-1/BH3-interacting domain death agonist (Homo sapiens) (Q07820 whole entry, looked up, the tested form may be a part): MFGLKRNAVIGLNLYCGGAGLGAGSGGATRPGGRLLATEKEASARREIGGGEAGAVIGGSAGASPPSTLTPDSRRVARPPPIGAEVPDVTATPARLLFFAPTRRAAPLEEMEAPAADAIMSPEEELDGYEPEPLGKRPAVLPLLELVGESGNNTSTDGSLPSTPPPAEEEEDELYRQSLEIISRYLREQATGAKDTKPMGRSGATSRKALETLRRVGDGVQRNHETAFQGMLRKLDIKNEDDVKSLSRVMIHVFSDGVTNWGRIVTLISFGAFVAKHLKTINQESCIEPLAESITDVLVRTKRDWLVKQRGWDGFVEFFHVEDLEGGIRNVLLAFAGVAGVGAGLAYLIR

Row | SMILES | IC50 (BCL2L1/BAD) [µM] | inhibition [1]
1 | CSCC[C@@H]1NC(=O)[C@@H](NC(=O)[C@H](CCCNC(=N)N)NC(=O)[C@H](CC(C)C)NC(=O)[C@H](CCC(=O)O)NC(=O)[C@H](CCCNC(=N)N)NC(=O)CNC(=O)[C@H](Cc2ccc(O)cc2)NC(=O)[C@H](CCCNC(=N)N)NC(C)=O)CS2=S(C[C@@H](C(=O)N[C@@H](Cc3ccccc3)C(=O)N[C@H](C(=O)N[C@@H](CC(=O)O)C(=O)N[C@@H](CO)C(=O)N[C@@H](Cc3ccccc3)C(=O)N[C@@H](CCCCN)C(=O)N[C@@H](CCCCN)C(N)=O)C(C)C)NC(=O)[C@H](CC(=O)O)NC(=O)[C@H](CO)NC1=O)C(=O)NC2=O (stereo partly specified) | 2.4 | inactive
2 | CSCC[C@H](NC(=O)[C@H](CS)NC(=O)[C@H](CCCNC(=N)N)NC(=O)[C@H](CC(C)C)NC(=O)[C@H](CCC(=O)O)NC(=O)[C@H](CCCNC(=N)N)NC(=O)CNC(=O)[C@H](Cc1ccc(O)cc1)NC(=O)[C@H](CCCNC(=N)N)NC(C)=O)C(=O)N[C@@H](CO)C(=O)N[C@@H](CC(=O)O)C(=O)N[C@@H](CS)C(=O)N[C@@H](Cc1ccccc1)C(=O)N[C@H](C(=O)N[C@@H](CC(=O)O)C(=O)N[C@@H](CO)C(=O)N[C@@H](Cc1ccccc1)C(=O)N[C@@H](CCCCN)C(=O)N[C@@H](CCCCN)C(N)=O)C(C)C (Ac-RYGRELRCMSDCFVDSFKK-NH2) | 6.9 | inactive
3 | CSCC[C@H](NC(=O)[C@H](CCCNC(=N)N)NC(=O)[C@H](CCCNC(=N)N)NC(=O)[C@H](CC(C)C)NC(=O)[C@H](CCC(=O)O)NC(=O)[C@H](CCCNC(=N)N)NC(=O)CNC(=O)[C@H](Cc1ccc(O)cc1)NC(=O)[C@H](CCCNC(=N)N)NC(C)=O)C(=O)N[C@@H](CO)C(=O)N[C@@H](CC(=O)O)C(=O)N[C@@H](CCC(=O)O)C(=O)N[C@@H](Cc1ccccc1)C(=O)N[C@H](C(=O)N[C@@H](CC(=O)O)C(=O)N[C@@H](CO)C(=O)N[C@@H](Cc1ccccc1)C(=O)N[C@@H](CCCCN)C(=O)N[C@@H](CCCCN)C(N)=O)C(C)C (Ac-RYGRELRRMSDEFVDSFKK-NH2) | 3.6 | inactive
